21 molecules from ChEMBL document CHEMBL1140094, “Novel microtubule-interacting phenoxy pyridine and phenyl sulfanyl pyridine analogues for cancer therapy” (J Med Chem, 2008) can be followed below.

Active and inactive are the calls of the source. The rule behind the calls is not given here.

Assay [1] is described as follows: Inhibition of tubulin polymerization.
The subject of assay [2] is PANC-1. The experiment in a line: Growth inhibition of human Panc1 cells at 10 uM after 96 hrs by MTT assay relative to control. The class given is functional. The settings on record: PANC-1, 96 h, values are per cent of control. The method, boiled down: (§1)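 MTT initial screen of Panc1 and HS766T human pancreatic cancer cells at 1 and 10 μM; growth expressed as percent of untreated control with SD.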
In general terms: Tetrazolium assays rely on reduction of a dye to a coloured formazan, in cell work by metabolically active cells.

The nature of assay [3]: Growth inhibition of human HS766T cells at 1 uM after 96 hrs by MTT assay relative to control. The class given is functional. The settings on record: Hs 766, 96 h, values are per cent of control. A digest of the protocol: as §1
A short description of assay [4]: Growth inhibition of human HS766T cells at 10 uM after 96 hrs by MTT assay relative to control. The class given is functional. The settings on record: Hs 766, 96 h, values are per cent of control. The method, boiled down:
as §1

Assay [5] has as its system PANC-1. In words: Growth inhibition of human Panc1 cells at 1 uM after 96 hrs by MTT assay relative to control. The settings on record: PANC-1, 96 h, values are per cent of control. In kind it is functional. The method, boiled down:
as §1

A short description of assay [6]: Growth inhibition of human HS766T cells after 96 hrs by MTT assay relative to control. Conditions: Hs 766, 96 h. In kind it is functional, cell-based.
A short description of assay [7]: Inhibition of tubulin polymerization at 4 to 5 uM relative to control. The method, boiled down:
(§2)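 Turbidity-monitored tubulin assembly; extent of assembly at 20 min compared with no-compound control.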

Assay [8] deals with SK-OV-3. The experiment in a line: Cytotoxicity against paclitaxel-resistant human SKOV3 cells after 7 days by MTT assay. The class given is functional, cell-based.
For assay [9], the system named is MCF7. The experiment in a line: Cell cycle arrest in human MCF7 cells assessed as accumulation at G2/M phase at 5 uM after 15 hrs by propidium iodide staining. In kind it is functional. A digest of the protocol: (§3)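 MCF7 breast cancer cells treated 15 h at 5 μM; colcemid 0.1 μg/mL (about 0.25 μM) as positive control. Cells harvested and fixed, DNA labeled with propidium iodide, mitotic cells labeled with monoclonal MPM2 (phospho-epitopes at mitosis onset); flow cytometry. PI scans gated M1 G1, M3 S, M2 G2/M; mitotic fold increase versus untreated.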

Assay [10] deals with MCF7. In words: Cell cycle arrest in human MCF7 cells assessed as accumulation at G2/M phase at 5 uM after 15 hrs by MPM2 antibody labeling. In kind it is functional. The method, boiled down: as §3
The subject of assay [11] is PANC-1. In words: Growth inhibition of human Panc1 cells after 96 hrs by MTT assay relative to control. The class given is functional, cell-based. The settings on record: PANC-1, 96 h.
The subject of assay [12] is MCF7. In words: Induction of microtubule disassembly in human MCF7 cells assessed as prometaphase cell cycle arrest at 5 uM after 15 hrs by immunofluorescence staining. In kind it is functional, cell-based. A digest of the protocol:
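MCF7 cells exposed 15 h to 5 μM compound, colcemid 0.25 μM as positive control, untreated controls. Anti-α-tubulin primary with Alexa-568 secondary, DNA counterstained with DAPI; immunofluorescence microscopy scoring microtubule loss, mitotic stage (prometaphase arrest) and micronuclei in interphase cells.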

The nature of assay [13]: Inhibition of tubulin polymerization relative to control. The settings on record: values are per cent of control. The method, boiled down:
as §2

The nature of assay [14]: Inhibition of tubulin polymerization assessed as effect on maximum propogation rate.

Take `COc1cc2c(c(OC)c1OC)-c1ccc(OC)c(=O)cc1[C@@H](NC(C)=O)CC2` [COLCHICINE]: half-maximal inhibition in assay [1] (IC50) required 2200 nM.

In the case of `O=C(NC(=O)c1ccccc1)Nc1ccc(Sc2cccc(C(=O)NCc3ccccc3)c2)cc1`, the values for the viability, % of control at 10 µM in assay [2] and in assay [4] were 53% and 73%, respectively. For the same molecule, the viability, % of control at 1 µM in assay [3] was determined as 79%; in assay [5], 67%.

Take `C=CCNC(=O)c1cccc(Sc2ccc(NC(=O)NC(=O)c3ccccc3[N+](=O)[O-])cc2)c1`: the results for the viability, % of control at 10 µM in assay [2] and in assay [4] were 44% and 27%, respectively. Further, the viability, % of control at 1 µM worked out at 50% in [3] and 70% in assay [5].

`C=CCNC(=O)c1cccc(Sc2ccc(NC(=O)NC(=O)c3cc(OC)cc(OC)c3)cc2)c1`: the viability, % of control at 10 µM in assay [2] was determined as 41%; in assay [4], 87%. The viability, % of control at 1 µM worked out at 105% in assay [3] and 62% in [5].

As for `COc1ccc(C(=O)NC(=O)Nc2ccc(Sc3cccc(C(=O)NCc4ccccc4)c3)cc2)c(Cl)c1OC`, the viability, % of control at 10 µM in [2] turned out to be 51%; in assay [4], 75%. The values for the viability, % of control at 1 µM in [3] and in [5] were 97% and 89%, respectively.

Consider `C=CCNC(=O)c1cccc(Sc2ccc(NC(=O)NC(=O)c3ccccc3Cl)cc2)c1`, for which the figures for the viability, % of control at 10 µM in assay [2] and in assay [4] were 46% and 36%, respectively. Also, the viability, % of control at 1 µM in [3] amounted to 109%; in assay [5], 69%.

Consider `CNC(=O)c1cccc(Sc2ccc(NC(=O)NC(=O)c3ccccc3[N+](=O)[O-])cc2)c1`, for which the viability, % of control at 10 µM was determined as 38% in assay [2] and 23% in [4]. The viability, % of control at 1 µM in assay [3] turned out to be 63%; in [5], 60%.

Consider `CNC(=O)c1cccc(Sc2ccc(NC(=O)NC(=O)c3ccccc3)cc2)c1`, for which the viability, % of control at 10 µM stood at 41% in assay [2] and 26% in [4]. For the same molecule, the viability, % of control at 1 µM in [3] is 77%; in assay [5], 65%.

On to `O=C(NC(=O)c1ccccc1Cl)Nc1ccc(Sc2cccc(C(=O)NCc3ccccc3)c2)cc1`, for which the results for the viability, % of control at 10 µM in assay [2] and in [4] were 66% and 74%, respectively. In addition, the viability, % of control at 1 µM in [3] amounted to 95%; in [5], 86%.

Regarding `CCCCCCCCCCNC(=O)c1cccc(S(=O)(=O)c2ccc(NC(=O)NC(=O)c3cc(OC)cc(OC)c3)cc2)c1`, the viability, % of control at 10 µM is 43% in assay [2] and 56% in [4]. The values for the viability, % of control at 1 µM in [3] and in assay [5] were 71% and 48%, respectively.

As for `CNC(=O)c1cccc(Sc2ccc(NC(=O)NC(=O)c3cc(OC)cc(OC)c3Cl)cc2)c1`, the viability, % of control at 10 µM is 52% in assay [2] and 31% in [4]. In addition, the viability, % of control at 1 µM worked out at 54% in assay [3] and 77% in assay [5].

`C=CCNC(=O)c1cccc(Oc2ccc(NC(=S)NC(=O)c3ccccc3)cc2)c1`: the results for the viability, % of control at 10 µM in assay [2] and in assay [4] were 68% and 73%, respectively. For the same molecule, the viability, % of control at 1 µM in assay [3] was 88%; in assay [5], 97%.

For `CCCCCCCCCCNC(=O)c1cccc(Sc2ccc(NC(=O)NC(=O)c3cc(OC)cc(OC)c3)cc2)c1`, the viability, % of control at 10 µM in assay [2] was found to be 58%; in [4], 66%. The viability, % of control at 1 µM in assay [3] turned out to be 77%; in [5] it was 74%.

Regarding `C=CCNC(=O)c1cccc(Oc2ccc(NC(=O)NC(=O)c3ccc(OC)c(OC)c3Cl)cc2)c1`, the viability, % of control at 10 µM was found to be 53% in assay [2] and 50% in [4]. Besides, the viability, % of control at 1 µM in assay [3] worked out at 67%; in assay [5] it was 61%.

For the molecule `CCCCCCCCCCNC(=O)c1cccc(Sc2ccc(NC(=O)NC(=O)c3ccc(OC)c(OC)c3Cl)cc2)c1`, the viability, % of control at 10 µM in assay [2] came out at 51%; in [4], 62%. The values for the viability, % of control at 1 µM in assay [3] and in assay [5] were 79% and 63%, respectively.

With `C=CCNC(=O)c1cccc(Sc2ccc(NC(=O)NC(=O)c3ccc(OC)c(OC)c3Cl)cc2)c1`, the viability, % of control at 10 µM in assay [2] was determined as 44%; in [4] it was 23%. For the same molecule, the viability, % of control at 1 µM in [3] amounted to 101%; in [5] it was 88%.

On to `C=CCNC(=O)c1cccc(Oc2ccc(NC(=O)NC(=O)c3cc(OC)cc(OC)c3)cc2)c1`, for which the figures for the viability, % of control at 10 µM in [2] and in [4] were 68% and 64%, respectively. Further, the viability, % of control at 1 µM turned out to be 107% in [3] and 58% in assay [5].

On to `CNC(=O)c1cccc(Sc2ccc(NC(=O)NC(=O)c3ccc(OC)c(OC)c3Cl)cc2)c1`, for which the IC50 – broadly, the concentration that gives 50% inhibition – in assay [6] stood at 500 nM; in [11] it was 700 nM; in [14] it was 1700 nM. For the same molecule, the inhibition (commonly the percentage by which the read-out fell short of the control) in assay [7] is 50%. The result in [8] and in [12] was Active. Also, the Activity in assay [9] is listed as 75.71%; in [10] it was 47.23%. The viability, % of control at 10 µM in [2] turned out to be 33%; in assay [4], 21%. Further, the values for the viability, % of control at 1 µM in [3] and in assay [5] were 30% and 35%, respectively. Further, in [13], the residual activity (in general, the activity still measured, relative to the control) was 40%.

In the case of `C=CCNC(=O)c1cccc(Oc2ccc(NC(=O)NC(=O)c3ccccc3)cc2)c1`, the viability, % of control at 10 µM stood at 51% in assay [2] and 70% in assay [4]. Moreover, the figures for the viability, % of control at 1 µM in assay [3] and in assay [5] were 76% and 66%, respectively.

As for `C=CCNC(=O)c1cccc(Oc2ccc(NC(=O)NC(=O)c3ccccc3Cl)cc2)c1`, the values for the IC50 in [6], in assay [11] and in assay [14] were 150 nM, 800 nM and 4000 nM, respectively. The Activity is 67.49% in assay [9] and 38.29% in assay [10]. Also, the figures for the viability, % of control at 10 µM in [2] and in assay [4] were 38% and 23%, respectively. The results for the viability, % of control at 1 µM in assay [3] and in [5] were 36% and 47%, respectively. Also, the result in assay [12] was Active.

As for `C=CCNC(=O)c1cccc(Oc2ccc(NC(=O)NC(=O)c3ccccc3[N+](=O)[O-])cc2)c1`, the viability, % of control at 10 µM in assay [2] stood at 55%; in assay [4], 30%. The viability, % of control at 1 µM in [3] came to 55%; in [5], 76%.
